# Results reported in ChEMBL document CHEMBL1221237, “Synthesis of N-aryl-3-(indol-3-yl)propanamides and their immunosuppressive activities” (Bioorg Med Chem Lett, 2010).
# Activity calls are given as the source filed them. The calls are words filed in the database; no cut-off is given here.
# Legend:
# [1] = (§1) Immunosuppressive activity in C57BL/6 mouse splenocytes assessed as inhibition of concanavalin A-induced cell proliferation at 30 uM after 72 hrs by MTT assay; type: functional; conditions: C57BL/6, Splenocyte
# Outline: (§2)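 Splenocytes pooled from two spleens of 8-week-old female C57BL/6 mice, red cells lysed with 20 mM Tris-HCl/140 mM NH4Cl, seeded 1.5×10^5/well. Stimulated with 1 μg/mL ConA, compounds diluted from DMSO into RPMI with 10% FCS and 50 μM mercaptoethanol. 72 h at 37 °C, 5% CO2. MTT 4 h, OD 570 nm, sextuplicate. Inhibition = (control OD − treated OD)/control OD × 100.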
# [2] = (§3) Immunosuppressive activity in C57BL/6 mouse splenocytes assessed as inhibition of concanavalin A-induced cell proliferation at 90 uM after 72 hrs by MTT assay; type: functional; conditions: C57BL/6, Splenocyte; outline: as §2
# Splenocyte [3] = assay: as §1; type: functional; outline: as §2
# Splenocyte [4] = assay: as §3; type: functional; outline: as §2
# [5] = Inhibition of recombinant ERK after 1 hr
# Outline: (§4)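 Recombinant kinase with substrate and 10 μM ATP, 1 h incubation. Compound at 10 final concentrations, 3.16 nM-100 μM. Activity read by AlphaScreen Protein-A detection after bead-mix stop; IC50 derived.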
# [6] = target: Tyrosine-protein kinase JAK2 (Homo sapiens, UniProt O60674); assay: Inhibition of recombinant JAK2 after 1 hr; outline: as §4
# Chain of Tyrosine-protein kinase JAK2 (O60674 whole entry): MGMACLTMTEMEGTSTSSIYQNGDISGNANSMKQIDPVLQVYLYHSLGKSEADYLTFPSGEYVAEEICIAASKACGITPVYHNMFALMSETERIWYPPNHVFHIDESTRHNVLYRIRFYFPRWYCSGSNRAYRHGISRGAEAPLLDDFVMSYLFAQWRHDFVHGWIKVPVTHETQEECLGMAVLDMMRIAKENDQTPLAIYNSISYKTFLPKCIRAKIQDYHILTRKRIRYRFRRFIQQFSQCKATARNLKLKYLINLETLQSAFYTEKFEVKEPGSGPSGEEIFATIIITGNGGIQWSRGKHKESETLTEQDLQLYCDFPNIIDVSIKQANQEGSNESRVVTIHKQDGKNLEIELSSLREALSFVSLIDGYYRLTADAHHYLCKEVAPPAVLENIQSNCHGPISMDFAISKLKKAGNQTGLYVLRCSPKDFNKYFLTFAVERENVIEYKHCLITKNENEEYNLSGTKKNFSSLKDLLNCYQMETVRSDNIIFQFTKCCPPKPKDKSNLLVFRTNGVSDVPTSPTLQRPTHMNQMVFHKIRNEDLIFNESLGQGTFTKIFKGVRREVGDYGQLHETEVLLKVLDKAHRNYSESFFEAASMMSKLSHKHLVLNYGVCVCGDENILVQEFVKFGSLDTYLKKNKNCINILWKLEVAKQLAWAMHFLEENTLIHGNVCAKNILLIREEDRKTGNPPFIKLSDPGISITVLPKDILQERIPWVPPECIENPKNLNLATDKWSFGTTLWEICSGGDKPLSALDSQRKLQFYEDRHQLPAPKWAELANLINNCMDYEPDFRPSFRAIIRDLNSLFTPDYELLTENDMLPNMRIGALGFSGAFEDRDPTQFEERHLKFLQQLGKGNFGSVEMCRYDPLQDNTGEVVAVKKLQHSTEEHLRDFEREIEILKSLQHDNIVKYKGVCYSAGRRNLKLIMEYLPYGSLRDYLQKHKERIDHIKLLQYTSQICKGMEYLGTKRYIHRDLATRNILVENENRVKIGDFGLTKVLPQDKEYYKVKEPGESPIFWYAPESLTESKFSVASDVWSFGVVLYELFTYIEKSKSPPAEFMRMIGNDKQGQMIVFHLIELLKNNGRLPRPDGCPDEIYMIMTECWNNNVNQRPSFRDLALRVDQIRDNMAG
# Aurora kinase A = target: T1, Aurora kinase A (Homo sapiens, UniProt O14965); assay: Inhibition of recombinant aurora A after 1 hr; outline: as §4
# T1 sequence (O14965 whole entry): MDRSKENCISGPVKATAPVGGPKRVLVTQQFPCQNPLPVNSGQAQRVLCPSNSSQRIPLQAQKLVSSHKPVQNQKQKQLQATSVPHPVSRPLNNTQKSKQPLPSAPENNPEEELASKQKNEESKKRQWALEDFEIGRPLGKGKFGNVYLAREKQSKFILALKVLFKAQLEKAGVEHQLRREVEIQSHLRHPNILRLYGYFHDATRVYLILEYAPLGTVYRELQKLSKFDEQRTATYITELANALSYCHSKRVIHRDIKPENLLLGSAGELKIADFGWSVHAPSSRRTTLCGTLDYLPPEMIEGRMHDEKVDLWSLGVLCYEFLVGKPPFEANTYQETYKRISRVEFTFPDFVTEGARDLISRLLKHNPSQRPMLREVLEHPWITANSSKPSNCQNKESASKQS
# [7] = target: Serine/threonine-protein kinase pim-1 (Homo sapiens, UniProt P11309); assay: Inhibition of recombinant Pim1 after 1 hr; outline: as §4
# Mus musculus [8] = assay: Immunosuppressive activity in delayed-type hypersensitivity BALB/C mouse model assessed as inhibition of sheep RBC-induced foot-pad swelling at 50 mg/kg, po qd for 5 days measured after 24 hrs last post dose; type: functional, organism-based; design: dose 50 mg/kg
# Outline: (§5)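 Groups of five female BALB/c mice, 8-9 weeks old, primed iv with 5×10^6 SRBC in PBS. Compound in olive oil given orally daily for 5 days, from priming to challenge. Day 4: 3-4×10^8 SRBC into right hind footpad, PBS into left. Swelling difference read 24 h later; inhibition taken against untreated controls. Mean ± SEM, Dunnett test.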
# [9] = target: Tyrosine-protein kinase ABL1 (Homo sapiens, UniProt P00519); assay: Inhibition of recombinant c-Abl after 1 hr; outline: as §4
# [10] = target: Homeodomain-interacting protein kinase 1 (Homo sapiens, UniProt Q86Z02); assay: Inhibition of recombinant HIPK1 after 1 hr; outline: as §4
# Chain of Homeodomain-interacting protein kinase 1 (Q86Z02 whole entry): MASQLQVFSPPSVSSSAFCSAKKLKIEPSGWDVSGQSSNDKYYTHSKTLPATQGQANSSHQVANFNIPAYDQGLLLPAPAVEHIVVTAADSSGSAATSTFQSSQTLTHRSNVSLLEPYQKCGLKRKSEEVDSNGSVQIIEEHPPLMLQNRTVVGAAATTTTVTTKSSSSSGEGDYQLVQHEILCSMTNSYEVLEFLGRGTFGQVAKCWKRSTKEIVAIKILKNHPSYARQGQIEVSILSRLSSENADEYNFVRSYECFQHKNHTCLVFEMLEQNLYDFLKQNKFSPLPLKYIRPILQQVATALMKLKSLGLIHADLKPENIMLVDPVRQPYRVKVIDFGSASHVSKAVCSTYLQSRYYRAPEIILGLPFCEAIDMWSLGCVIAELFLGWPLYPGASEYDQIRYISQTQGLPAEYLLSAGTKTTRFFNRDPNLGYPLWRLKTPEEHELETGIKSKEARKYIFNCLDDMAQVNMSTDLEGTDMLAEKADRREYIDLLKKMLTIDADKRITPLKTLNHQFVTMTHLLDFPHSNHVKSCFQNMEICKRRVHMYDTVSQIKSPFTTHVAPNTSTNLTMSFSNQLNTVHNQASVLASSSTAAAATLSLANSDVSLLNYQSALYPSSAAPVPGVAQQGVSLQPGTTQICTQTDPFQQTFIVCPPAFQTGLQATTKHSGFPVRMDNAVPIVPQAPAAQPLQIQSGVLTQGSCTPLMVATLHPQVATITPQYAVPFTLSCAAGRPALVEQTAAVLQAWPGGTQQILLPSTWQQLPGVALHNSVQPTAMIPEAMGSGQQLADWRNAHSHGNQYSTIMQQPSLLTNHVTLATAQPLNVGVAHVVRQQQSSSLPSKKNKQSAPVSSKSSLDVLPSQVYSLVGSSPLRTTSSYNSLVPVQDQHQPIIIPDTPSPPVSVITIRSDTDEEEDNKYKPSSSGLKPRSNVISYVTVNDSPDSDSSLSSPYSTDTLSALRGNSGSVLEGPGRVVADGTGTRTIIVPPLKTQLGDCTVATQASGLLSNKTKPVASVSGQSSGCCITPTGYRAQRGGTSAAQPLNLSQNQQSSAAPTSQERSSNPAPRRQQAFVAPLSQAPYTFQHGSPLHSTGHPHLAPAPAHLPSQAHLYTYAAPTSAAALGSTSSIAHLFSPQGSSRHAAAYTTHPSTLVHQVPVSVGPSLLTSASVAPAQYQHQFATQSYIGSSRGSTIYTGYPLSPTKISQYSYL
# [11] = Cytotoxicity in C57BL/6 mouse splenocytes assessed as reduction of cell viability at 90 uM after 48 hrs by MTT assay; type: cell-based; conditions: splenocyte
# Splenocyte [12] = assay: (§6) Immunosuppressive activity in C57BL/6 mouse splenocytes assessed as inhibition of cell proliferation after 72 hrs by MTT assay; type: functional, cell-based; outline: as §2
# [13] = as §6; type: functional, cell-based; conditions: C57BL/6, Splenocyte; outline: as §2
# [14] = target: Tyrosine-protein kinase Yes (Homo sapiens, UniProt P07947); assay: Inhibition of recombinant YES after 1 hr; outline: as §4
# Chain of Tyrosine-protein kinase Yes (P07947 whole entry): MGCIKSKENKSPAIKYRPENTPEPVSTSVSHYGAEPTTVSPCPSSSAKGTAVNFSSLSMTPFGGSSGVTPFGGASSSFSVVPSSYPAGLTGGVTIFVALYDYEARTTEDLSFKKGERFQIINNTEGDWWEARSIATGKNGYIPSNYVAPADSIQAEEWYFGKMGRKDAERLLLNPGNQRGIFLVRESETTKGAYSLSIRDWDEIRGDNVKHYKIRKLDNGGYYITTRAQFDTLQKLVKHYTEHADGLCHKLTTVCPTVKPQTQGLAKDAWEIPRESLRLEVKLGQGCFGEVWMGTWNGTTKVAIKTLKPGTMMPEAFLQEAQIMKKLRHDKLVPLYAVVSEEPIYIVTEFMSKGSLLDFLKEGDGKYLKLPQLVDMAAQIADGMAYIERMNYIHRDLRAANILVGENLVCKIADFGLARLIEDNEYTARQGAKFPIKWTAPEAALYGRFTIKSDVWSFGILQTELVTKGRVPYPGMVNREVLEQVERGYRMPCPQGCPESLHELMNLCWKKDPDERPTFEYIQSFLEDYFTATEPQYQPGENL
# Mus musculus [15] = assay: Immunosuppressive activity in delayed-type hypersensitivity po dosed BALB/C mouse model assessed as inhibition of sheep RBC-induced foot-pad swelling administered qd for 5 days measured after 24 hrs last post dose; type: functional, organism-based; outline: as §5
# [16] = target: T2, Tyrosine-protein kinase JAK3 (Homo sapiens, UniProt P52333); assay: Inhibition of recombinant JAK3 after 1 hr; outline: as §4
# T2 sequence (P52333 whole entry): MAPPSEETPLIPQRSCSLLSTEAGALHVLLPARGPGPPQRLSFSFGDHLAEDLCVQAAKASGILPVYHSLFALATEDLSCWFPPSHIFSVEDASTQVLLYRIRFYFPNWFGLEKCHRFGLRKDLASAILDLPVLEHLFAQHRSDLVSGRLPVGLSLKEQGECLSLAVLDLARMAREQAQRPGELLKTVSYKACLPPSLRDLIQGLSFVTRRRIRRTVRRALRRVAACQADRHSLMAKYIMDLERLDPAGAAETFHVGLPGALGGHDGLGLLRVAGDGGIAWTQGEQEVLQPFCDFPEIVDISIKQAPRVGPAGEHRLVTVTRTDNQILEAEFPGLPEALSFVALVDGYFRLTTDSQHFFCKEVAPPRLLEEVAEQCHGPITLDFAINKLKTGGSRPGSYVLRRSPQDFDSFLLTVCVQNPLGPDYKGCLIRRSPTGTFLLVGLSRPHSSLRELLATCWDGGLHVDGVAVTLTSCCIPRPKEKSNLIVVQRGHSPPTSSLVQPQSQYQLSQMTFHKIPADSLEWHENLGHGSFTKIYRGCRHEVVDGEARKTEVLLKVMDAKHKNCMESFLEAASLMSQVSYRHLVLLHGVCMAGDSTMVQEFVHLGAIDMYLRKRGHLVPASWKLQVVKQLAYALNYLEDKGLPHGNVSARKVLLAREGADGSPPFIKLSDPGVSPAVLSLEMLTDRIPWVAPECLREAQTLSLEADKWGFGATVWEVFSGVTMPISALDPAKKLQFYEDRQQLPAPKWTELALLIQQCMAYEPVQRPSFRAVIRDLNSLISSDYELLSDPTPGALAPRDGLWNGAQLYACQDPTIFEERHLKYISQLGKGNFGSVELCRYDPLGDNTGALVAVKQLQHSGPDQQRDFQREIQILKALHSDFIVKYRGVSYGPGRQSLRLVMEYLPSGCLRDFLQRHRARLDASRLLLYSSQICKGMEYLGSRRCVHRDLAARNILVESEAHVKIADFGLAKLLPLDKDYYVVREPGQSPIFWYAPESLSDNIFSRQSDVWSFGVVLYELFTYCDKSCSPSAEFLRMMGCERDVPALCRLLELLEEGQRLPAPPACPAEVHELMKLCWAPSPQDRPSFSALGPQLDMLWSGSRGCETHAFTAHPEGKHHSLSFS
# [17] = target: Vascular endothelial growth factor receptor 2 (Homo sapiens, UniProt P35968); assay: Inhibition of recombinant KDR after 1 hr; outline: as §4
# Chain of Vascular endothelial growth factor receptor 2 (P35968 whole entry): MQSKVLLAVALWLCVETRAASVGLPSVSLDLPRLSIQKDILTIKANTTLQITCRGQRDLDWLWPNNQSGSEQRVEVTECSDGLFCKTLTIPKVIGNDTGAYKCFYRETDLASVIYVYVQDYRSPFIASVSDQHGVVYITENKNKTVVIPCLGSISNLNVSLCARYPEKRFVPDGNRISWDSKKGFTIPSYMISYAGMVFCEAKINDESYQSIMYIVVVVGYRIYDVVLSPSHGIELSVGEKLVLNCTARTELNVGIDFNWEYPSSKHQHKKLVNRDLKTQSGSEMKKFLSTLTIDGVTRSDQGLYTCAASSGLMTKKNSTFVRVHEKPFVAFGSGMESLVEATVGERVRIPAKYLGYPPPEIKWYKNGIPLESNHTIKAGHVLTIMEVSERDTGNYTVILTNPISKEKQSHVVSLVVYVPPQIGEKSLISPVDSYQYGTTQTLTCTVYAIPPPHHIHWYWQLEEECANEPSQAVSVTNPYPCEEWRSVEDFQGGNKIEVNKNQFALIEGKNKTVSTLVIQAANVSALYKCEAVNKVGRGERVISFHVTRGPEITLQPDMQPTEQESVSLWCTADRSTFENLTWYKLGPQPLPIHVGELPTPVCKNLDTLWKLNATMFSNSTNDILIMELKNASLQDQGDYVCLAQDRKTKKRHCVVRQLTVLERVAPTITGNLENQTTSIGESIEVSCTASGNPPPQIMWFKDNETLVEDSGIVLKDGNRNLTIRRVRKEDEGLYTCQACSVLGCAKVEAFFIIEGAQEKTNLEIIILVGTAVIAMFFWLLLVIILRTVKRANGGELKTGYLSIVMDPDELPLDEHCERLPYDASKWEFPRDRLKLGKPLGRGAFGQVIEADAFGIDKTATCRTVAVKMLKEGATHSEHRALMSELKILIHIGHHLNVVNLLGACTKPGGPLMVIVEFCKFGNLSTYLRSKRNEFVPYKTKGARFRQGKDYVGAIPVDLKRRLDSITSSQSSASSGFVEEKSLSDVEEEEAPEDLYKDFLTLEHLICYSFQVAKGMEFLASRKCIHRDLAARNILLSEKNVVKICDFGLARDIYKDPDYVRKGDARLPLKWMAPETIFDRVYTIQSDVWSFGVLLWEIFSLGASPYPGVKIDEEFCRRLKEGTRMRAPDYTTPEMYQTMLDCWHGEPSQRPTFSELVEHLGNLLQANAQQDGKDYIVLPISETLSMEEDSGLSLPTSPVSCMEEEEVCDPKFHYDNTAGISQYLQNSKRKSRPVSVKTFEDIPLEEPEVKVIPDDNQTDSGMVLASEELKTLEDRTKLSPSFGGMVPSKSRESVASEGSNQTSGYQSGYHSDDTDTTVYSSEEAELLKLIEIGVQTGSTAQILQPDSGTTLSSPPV
# Mus musculus [18] = assay: Acute toxicity in BALB/C mouse at 50 to 120 mg/kg, po qd for 5 days; type: organism-based; design: dose 50-120 mg/kg, route oral; conditions: in vivo, 120 h
# Outline: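 Female BALB/C mice, 8-9 weeks old, groups of five. Dosed orally once daily for 5 days in olive oil, from priming to challenge, within a DTH study: primed iv with 5×10^6 SRBC, footpad challenge with SRBC on day 4. Acute toxicity judged by observation against untreated control mice over the 5-day treatment.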
# [19] = target: High affinity nerve growth factor receptor (Homo sapiens, UniProt P04629); assay: Inhibition of recombinant TrkA after 1 hr; outline: as §4
# Chain of High affinity nerve growth factor receptor (P04629 whole entry): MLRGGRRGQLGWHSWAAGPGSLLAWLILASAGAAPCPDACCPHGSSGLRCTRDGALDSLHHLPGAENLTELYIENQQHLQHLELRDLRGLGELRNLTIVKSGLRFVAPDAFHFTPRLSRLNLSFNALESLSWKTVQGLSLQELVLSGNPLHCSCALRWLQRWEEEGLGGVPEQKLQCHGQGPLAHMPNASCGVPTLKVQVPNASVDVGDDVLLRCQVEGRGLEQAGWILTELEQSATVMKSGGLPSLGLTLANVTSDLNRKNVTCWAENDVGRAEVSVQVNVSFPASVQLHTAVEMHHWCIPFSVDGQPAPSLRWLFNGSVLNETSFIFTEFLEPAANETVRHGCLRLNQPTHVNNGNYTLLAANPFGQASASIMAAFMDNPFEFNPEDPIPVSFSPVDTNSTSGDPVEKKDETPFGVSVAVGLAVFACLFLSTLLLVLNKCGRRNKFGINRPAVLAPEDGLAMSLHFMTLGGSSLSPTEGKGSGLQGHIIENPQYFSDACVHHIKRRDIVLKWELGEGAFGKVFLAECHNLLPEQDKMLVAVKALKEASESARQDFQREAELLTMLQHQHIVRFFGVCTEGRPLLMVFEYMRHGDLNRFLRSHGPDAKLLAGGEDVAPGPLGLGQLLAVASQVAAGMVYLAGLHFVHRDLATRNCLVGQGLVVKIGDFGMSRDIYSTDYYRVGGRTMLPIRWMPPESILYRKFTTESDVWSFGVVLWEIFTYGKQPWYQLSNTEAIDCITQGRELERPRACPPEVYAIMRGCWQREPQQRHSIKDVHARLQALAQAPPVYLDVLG
# Mus musculus [20] = assay: Immunosuppressive activity in delayed-type hypersensitivity BALB/C mouse model assessed as inhibition of sheep RBC-induced foot-pad swelling at 50 to 120 mg/kg, po qd for 5 days measured after 24 hrs last post dose; type: functional; conditions: dose mg/kg 50-120; outline: as §5
structure (smiles),measurement,setting,value
N#Cc1ccc(NC(=O)CCc2cn(Cc3ccc(Cl)cc3)c3ccccc23)cc1,inhibition at 30 µM,[1],30%
same,inhibition at 90 µM,[2],78%
O=C(CCc1cn(Cc2ccc(Cl)cc2)c2ccccc12)Nc1ccnc2ccccc12,inhibition at 30 µM,[1],20%
same,inhibition at 90 µM,[2],37%
O=C(CCc1cn(Cc2ccc(Cl)cc2)c2ccccc12)Nc1ccccc1,inhibition,Splenocyte [3],inactive
same,inhibition,Splenocyte [4],inactive
O=C(CCc1cn(Cc2ccc(Cl)cc2)c2ccccc12)Nc1ccc(C(F)(F)F)cc1,inhibition at 90 µM,[2],18%
O=C(CCc1cn(Cc2ccc(Cl)cc2)c2ccccc12)Nc1ccc([N+](=O)[O-])cc1,IC50,[5],> 100 µM
same,IC50,[6],107 µM
same,inhibition at 30 µM,[1],87%
same,IC50,Aurora kinase A,> 100 µM
same,IC50,[7],> 100 µM
same,inhibition,Mus musculus [8],Active
same,IC50,[9],> 100 µM
same,IC50,[10],> 100 µM
same,Activity,[11],Non-toxic
same,inhibition,Splenocyte [12],Dose-dependent effect
same,IC50,[13],19.8 µM
same,IC50,[14],38.1 µM
same,inhibition,Mus musculus [15],Dose-dependent effect
same,inhibition at 90 µM,[2],92%
same,IC50,[16],34.2 µM
same,IC50,[17],33.2 µM
same,Activity,Mus musculus [18],Non-toxic
same,IC50,[19],> 100 µM
Nc1ccc(NC(=O)CCc2cn(Cc3ccc(Cl)cc3)c3ccccc23)cc1,inhibition,Splenocyte [3],inactive
same,inhibition,Splenocyte [4],inactive
O=C(CCc1cn(Cc2ccc(Cl)cc2)c2ccccc12)Nc1ccccn1,inhibition,Splenocyte [3],inactive
same,inhibition at 90 µM,[2],26%
O=C(CCc1cn(Cc2ccc(Cl)cc2)c2ccccc12)Nc1ccc2ncccc2c1,inhibition,Splenocyte [3],inactive
same,inhibition at 90 µM,[2],86%
O=C(CCc1cn(Cc2ccc(Cl)cc2)c2ccccc12)Nc1ccncc1,IC50,[5],> 100 µM
same,IC50,[6],134 µM
same,inhibition at 30 µM,[1],19%
same,IC50,Aurora kinase A,> 100 µM
same,IC50,[7],> 100 µM
same,IC50,[9],> 100 µM
same,IC50,[10],> 100 µM
same,inhibition (INH),Mus musculus [20],69%
same,IC50,[13],17 µM
same,IC50,[14],30 µM
same,inhibition at 90 µM,[2],87%
same,IC50,[16],52 µM
same,IC50,[17],26 µM
same,IC50,[19],> 100 µM
O=C(CCc1cn(Cc2ccc(Cl)cc2)c2ccccc12)Nc1cccc2cnccc12,inhibition,Splenocyte [3],inactive
same,inhibition at 90 µM,[2],17%
O=C(CCc1cn(Cc2ccc(Cl)cc2)c2ccccc12)Nc1cccc2ncccc12,inhibition,Splenocyte [3],inactive
same,inhibition,Splenocyte [4],inactive
O=C(CCc1cn(Cc2ccc(Cl)cc2)c2ccccc12)Nc1cccnc1,inhibition at 30 µM,[1],28%
same,inhibition at 90 µM,[2],40%
